According to ChEMBL document CHEMBL1649070, “Virtual screening identification of nonfolate compounds, including a CNS drug, as antiparasitic agents inhibiting pteridine reductase” (J Med Chem, 2011):
≈ marks a conversion by molar mass, not a printed value. Calls of active or inactive are those of the source. The calls are words filed in the database; no cut-off is given here.

Tests used:
[1] = Solubility of the compound at pH 7.4; format: physicochemical; settings: buffer
[2] = Lipophilicity, log D of the compound in octanol buffer at pH 7.4; format: physicochemical
[3] = target: T1, Pteridine reductase 1 (Leishmania major) (UniProt Q01782); assay: Inhibition of Leishmania major PTR1 at 5 uM
T1 sequence (whole entry): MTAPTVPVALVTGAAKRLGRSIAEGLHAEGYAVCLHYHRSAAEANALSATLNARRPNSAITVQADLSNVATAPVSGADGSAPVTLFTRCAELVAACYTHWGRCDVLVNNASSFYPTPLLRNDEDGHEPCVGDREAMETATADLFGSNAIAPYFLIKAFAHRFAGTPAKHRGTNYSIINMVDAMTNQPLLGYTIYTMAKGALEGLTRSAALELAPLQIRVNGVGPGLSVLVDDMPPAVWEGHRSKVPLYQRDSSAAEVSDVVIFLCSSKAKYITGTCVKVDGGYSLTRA
Method in brief: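 Compounds dissolved in DMSO and screened at a single 5 μM concentration; DMSO kept below 1%. Measurements run in triplicate.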

[4] = target: T1, Pteridine reductase 1 (Leishmania major); settings: at 500 µM
[5] = target: Bifunctional dihydrofolate reductase-thymidylate synthase (Leishmania major) (UniProt P07382); assay: Inhibition of Leishmania major DHFR at 50 uM
Method in brief: (§1)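 NADPH oxidation followed at 340 nm. Compounds in DMSO, screened at a single concentration between 25 μM and 1 mM. Measurements run in triplicate.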

[6] = target: T2, Dihydrofolate reductase (Homo sapiens) (UniProt P00374); assay: Inhibition of human DHFR at 50 uM; method in brief: as §1
T2 sequence (whole entry): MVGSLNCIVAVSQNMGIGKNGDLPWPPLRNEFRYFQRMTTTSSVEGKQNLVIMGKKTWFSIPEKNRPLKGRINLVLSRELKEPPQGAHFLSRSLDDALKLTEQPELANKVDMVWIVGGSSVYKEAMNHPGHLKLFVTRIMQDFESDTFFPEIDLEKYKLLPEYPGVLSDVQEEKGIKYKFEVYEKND

Leishmania mexicana [7] = assay: Antileishmanial activity against Leishmania mexicana MHOM/BZ/84/BEL46 assessed as growth at 50 ug/ml by Alamar blue assay; format: functional
Method in brief: (§2)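 Promastigotes grown in SDM-79, pH 7.3, with 15% heat-inactivated FCS at 28 C in 5% CO2, then seeded at 1 × 10^6 parasites/mL. Each compound tested alone at 50 μg/mL in duplicate as a control for the combination experiments; DMSO below 1% final. After 72 h at 28 C, Alamar Blue added for 4 h; fluorescence read at ex 530 / em 590 nm. Growth expressed as percentage of untreated cultures.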

Leishmania major [8] = assay: Antileishmanial activity against Leishmania major MHOM/SU/73/5-ASKH assessed as growth at 50 ug/ml by Alamar blue assay; format: functional; method in brief: as §2
Leishmania major [9] = assay: Antileishmanial activity against Leishmania major MHOM/SU/73/5-ASKH assessed as growth at 50 ug/ml by Alamar blue assay in presence of pyrimethamine; 5-(4-chlorophenyl)-6-ethylpyrimidine-2,4-diamine DHFR inhibitor; values are per cent of control
Leishmania mexicana [10] = assay: Antileishmanial activity against Leishmania mexicana MHOM/BZ/84/BEL46 assessed as growth at 50 ug/ml by Alamar blue assay in presence of pyrimethamine; 5-(4-chlorophenyl)-6-ethylpyrimidine-2,4-diamine DHFR inhibitor; values are per cent of control
[11] = Cytotoxicity against human MRC5 cells after 72 hrs by Alamar blue assay; format: cell-based; settings: read-out: ED50
[12] = target: T2, Dihydrofolate reductase (Homo sapiens); assay: Inhibition of human DHFR at 100 uM; method in brief: as §1
[13] = target: T2, Dihydrofolate reductase (Homo sapiens); assay: Inhibition of human DHFR at 1 mM; method in brief: as §1

Bifunctional dihydrofolate reductase-thymidylate synthase (Leishmania major), sequence (P07382 whole entry, looked up): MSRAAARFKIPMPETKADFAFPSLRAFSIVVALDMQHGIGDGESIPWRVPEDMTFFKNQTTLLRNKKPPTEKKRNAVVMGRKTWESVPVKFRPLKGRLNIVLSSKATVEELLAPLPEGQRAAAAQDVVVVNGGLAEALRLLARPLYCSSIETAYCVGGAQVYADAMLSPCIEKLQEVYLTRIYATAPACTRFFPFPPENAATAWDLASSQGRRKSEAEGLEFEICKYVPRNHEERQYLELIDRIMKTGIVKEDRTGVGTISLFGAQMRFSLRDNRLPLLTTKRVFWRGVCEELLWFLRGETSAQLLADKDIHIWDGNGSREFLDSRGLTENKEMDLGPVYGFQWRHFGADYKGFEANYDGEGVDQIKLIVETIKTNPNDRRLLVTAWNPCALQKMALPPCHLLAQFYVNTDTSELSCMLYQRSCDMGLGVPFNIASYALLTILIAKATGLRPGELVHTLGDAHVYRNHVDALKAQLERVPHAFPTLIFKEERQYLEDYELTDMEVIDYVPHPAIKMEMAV

In the case of `Cc1nnc(N)s1`, the solubility [1] was 210000 µM (≈ 24200 µg/mL), the logD [2] was -0.16 and the inhibition [3] was “inactive”.
With `COc1ccc2c(c1)c(C=O)cn2C` the inhibition [4] was “inactive”.
In the case of `Nc1nnc(CCOc2ccc(Cl)cc2)s1`, the solubility [1] was 240 µM (≈ 61.4 µg/mL), the logD [2] was 2.44 and the inhibition [3] was “inactive”.
For `CC(=O)c1ccc(C#N)s1`, the inhibition [4] was “inactive”.
With `CC(=O)n1cc(C=O)c2ccccc21` the inhibition [4] was “inactive”.
In the case of `Nc1cc(F)ccc1O`, the inhibition [4] was “inactive”.
For `Nc1nnc(-c2ccco2)s1`, the solubility [1] was 13000 µM (≈ 2170 µg/mL), the logD [2] was 0.82 and the inhibition [3] was “inactive”.
In the case of `NCCc1ccc(-c2nnc(N)s2)cc1`, the solubility [1] was 210000 µM (≈ 46300 µg/mL), the logD [2] was -0.69 and the inhibition [3] was “inactive”.
With `CCC(C)c1nnc(N)s1` (stereo not given) the solubility [1] was 22000 µM (≈ 3460 µg/mL), the logD [2] was 1.25 and the inhibition [3] was “inactive”.
In the case of `Nc1ccc(Cl)cc1C=O`, the inhibition [4] was “inactive”.
With `Nc1nnc(-c2cccc(NS(=O)(=O)c3ccc([N+](=O)[O-])cc3)c2)s1` the solubility [1] was 19 µM (≈ 7.17 µg/mL), the logD [2] was 2.43 and the inhibition [3] was “inactive”.
In the case of `O=Cc1ccc2c(c1)CCO2`, the inhibition [4] was “inactive”.
For `Nc1nnc(CCC(=O)c2ccc(Cl)cc2)s1`, the inhibition [5] was “inactive”, the inhibition [6] was “inactive” and the solubility [1] was 210 µM (≈ 56.2 µg/mL). For the same compound, the logD [2] was 2.2 and the inhibition [3] was “inactive”.
In the case of `Nc1nnc(CC2NC(=O)NC2=O)s1` (stereo not given), the solubility [1] was 87000 µM (≈ 18600 µg/mL), the logD [2] was -1.74 and the inhibition [3] was “inactive”.
In the case of `Cc1ccc(C=O)cc1F`, the inhibition [4] was “inactive”.
With `Cc1cccc2cc[nH]c12` the inhibition [4] was “inactive”.
For `O=C(CO)c1ccc(Cl)cc1`, the inhibition [4] was “inactive”.
In the case of `Nc1nc(-c2ccc(Cl)cc2)cs1`, the inhibition [4] was “inactive”.
With `CN(C)c1ccc(C=O)cc1C#N` the inhibition [4] was “inactive”.
For `O=C1CCCN1c1ccccc1`, the inhibition [4] was “inactive”.
With `O=C(O)CCNC(=O)c1ccc([N+](=O)[O-])cc1` the inhibition [4] was “inactive”.
For `CCn1nc(C)cc1N`, the inhibition [4] was “inactive”.
For `Nc1nnc(-c2ccc3[nH]nnc3c2)s1`, the inhibition [5] was “inactive”, the inhibition [6] was “inactive” and the growth, % of control at 50 µg/mL (Leishmania mexicana [7]) was 112%. The growth, % of control at 50 µg/mL (Leishmania major [8]) was 83.5%, the inhibition [3] was “inactive” and the growth, % of control at 50 µg/mL (Leishmania major [9]) was 40.9%. The growth, % of control at 50 µg/mL (Leishmania mexicana [10]) was 18.2%.
In the case of `NC(=O)C1=C2CCCc3cccc(c32)C1=O`, the inhibition [4] was “inactive”.
With `O=C(Nc1nnc(-c2ccncc2)s1)c1ccncc1` the inhibition [3] was “inactive”.
For `OCc1ccc2[nH]ccc2c1`, the inhibition [4] was “inactive”.
With `Clc1cccc(-n2ccnc2)c1` the inhibition [4] was “inactive”.
In the case of `CCOc1ccc(-c2nnc(N)s2)cc1`, the solubility [1] was 440 µM (≈ 97.4 µg/mL), the logD [2] was 2.73 and the inhibition [3] was “inactive”.
With `CCc1nc(N)nc(N)c1-c1ccc(Cl)cc1` [PYRIMETHAMINE] the growth, % of control at 50 µg/mL (Leishmania mexicana [7]) was 102%, the growth, % of control at 50 µg/mL (Leishmania major [8]) was 68% and the CC50 at 72 h [11] was 16.2 mg/L (≈ 65.3 µM).
With `Nc1nnc(CN2C(=O)c3ccccc3C2=O)s1` the solubility [1] was 1300 µM (≈ 338 µg/mL), the logD [2] was 0.22 and the inhibition [3] was “inactive”.
For `Nc1nnc(-c2cc(=O)c3ccccc3o2)s1`, the inhibition [6] was “inactive”, the growth, % of control at 50 µg/mL (Leishmania mexicana [7]) was 132% and the growth, % of control at 50 µg/mL (Leishmania major [8]) was 76%. The CC50 at 72 h [11] was 43 mg/L (≈ 175 µM), the solubility [1] was 730 µM (≈ 179 µg/mL) and the logD [2] was 1.4. For the same compound, the inhibition [3] was “inactive”, the growth, % of control at 50 µg/mL (Leishmania major [9]) was 14.6% and the growth, % of control at 50 µg/mL (Leishmania mexicana [10]) was 35.1%.
`Nc1nnc(-c2ccc3nn[nH]c3c2)s1` showed a CC50 at 72 h [11] of 51.5 mg/L (≈ 236 µM), a solubility [1] of 2500 µM (≈ 546 µg/mL) and a logD [2] of 0.38.
In the case of `Nc1nnc(CCc2ccccc2)s1`, the solubility [1] was 1300 µM (≈ 267 µg/mL), the logD [2] was 2.03 and the inhibition [3] was “inactive”.
With `C=CCc1cc(OC)c(O)cc1C=O` the inhibition [4] was “inactive”.
In the case of `COc1ccc(C(C)=O)cc1CCl`, the inhibition [4] was “inactive”.
In the case of `N#Cc1ccc(-c2nnc(N)s2)cc1`, the solubility [1] was 390 µM (≈ 78.9 µg/mL), the logD [2] was 1.68 and the inhibition [3] was “inactive”.
With `c1ccc2cnncc2c1` the inhibition [4] was “inactive”.
For `Nc1ccnc2ccccc12`, the inhibition [4] was “inactive”.
In the case of `Nc1nnc(-c2ccncc2)s1`, the solubility [1] was 13000 µM (≈ 2320 µg/mL), the logD [2] was 0.77 and the inhibition [3] was “inactive”.
In the case of `CN1CCOc2cc(C=O)ccc21`, the inhibition [4] was “inactive”.
With `Cc1nnsc1SC(C)C` the inhibition [4] was “inactive”.
With `Nc1nnc(CCCC(=O)c2ccccc2)s1` the solubility [1] was 780 µM (≈ 193 µg/mL), the logD [2] was 1.76 and the inhibition [3] was “inactive”.
With `Nc1nnc(-c2ccccc2)s1` the solubility [1] was 2000 µM (≈ 354 µg/mL), the logD [2] was 2.03 and the inhibition [3] was “inactive”.
With `Nc1ccc(F)c(F)c1N` the inhibition [4] was “inactive”.
In the case of `Nc1nnc(-c2cccc(NS(=O)(=O)c3cccc([N+](=O)[O-])c3)c2)s1`, the solubility [1] was 24 µM (≈ 9.06 µg/mL), the logD [2] was 2.36 and the inhibition [3] was “inactive”.
With `C/C(=N\N)c1ccc(C)cc1` the inhibition [4] was “inactive”.
In the case of `C#CCn1cc(C(=O)O)c(=O)c2cc(F)c(Cl)cc21`, the inhibition [4] was “inactive”.
For `Cc1ccc(C(=N)N)cc1`, the inhibition [4] was “inactive”.
For `Nc1nnc(-c2cccc([N+](=O)[O-])c2)s1`, the solubility [1] was 530 µM (≈ 118 µg/mL), the logD [2] was 1.94 and the inhibition [3] was “inactive”.
For `O=C(c1ccc(O)cc1)c1ccc(F)cc1`, the inhibition [5] was “inactive” and the inhibition [6] was “inactive”.
In the case of `NNc1cccc(F)n1`, the inhibition [4] was “inactive”.
With `Cn1cc(C(=O)O)c2ccccc21` the inhibition [4] was “inactive”.
For `O=C1Cc2ccc(F)cc2N1`, the inhibition [4] was “inactive”.
For `COc1ccc(N2CCCC2=O)cc1`, the inhibition [4] was “inactive”.
For `Nc1cc(-c2ccccc2)n[nH]1`, the inhibition [4] was “inactive”.
With `Nc1cccc2c1C(=O)c1ccccc1-2` the inhibition [4] was “inactive”.
Work on `Nc1nnc(CCCl)s1` yielded a solubility [1] of 42000 µM (≈ 6870 µg/mL) and a logD [2] of 0.44.
In the case of `Cc1ccc(-c2nnc(N)s2)cc1C`, the solubility [1] was 420 µM (≈ 86.2 µg/mL), the logD [2] was 2.95 and the inhibition [3] was “inactive”.
In the case of `O=C(O)c1ccc2cc[nH]c2c1`, the inhibition [4] was “inactive”.
With `CN(C)C1=C2C=CC=C2C(=O)C1` the inhibition [4] was “inactive”.
With `Fc1cccc(-n2ccnc2)c1` the inhibition [4] was “inactive”.
Work on `Nc1nnc(CCC(=O)c2cccs2)s1` yielded a growth, % of control at 50 µg/mL (Leishmania mexicana [7]) of 96.9%, a growth, % of control at 50 µg/mL (Leishmania major [8]) of 85.1% and a CC50 at 72 h [11] of 34.4 mg/L (≈ 144 µM). The solubility [1] was 1200 µM (≈ 287 µg/mL), the logD [2] was 1.11 and the inhibition [3] was “inactive”. The growth, % of control at 50 µg/mL (Leishmania major [9]) was 17.5% and the growth, % of control at 50 µg/mL (Leishmania mexicana [10]) was 27.3%.
In the case of `Cc1ccc(C(=O)Nc2nnc(-c3ccc(C)c(C)c3)s2)cc1C`, the inhibition [3] was “inactive”.
For `Nc1ccc(F)c(N)c1`, the inhibition [4] was “inactive”.
For `CCOc1ccc(CO)cc1`, the inhibition [4] was “inactive”.
With `Cc1cccc(-c2nnn[nH]2)c1` the inhibition [4] was “inactive”.
For `N#C/C=C(/N)N1CCCC1`, the inhibition [4] was “inactive”.
With `Cn1ncc2cc(N)ccc21` the inhibition [5] was “inactive” and the inhibition [12] was “inactive”.
With `Nc1cc(O)c2ccccc2n1` the inhibition [4] was “inactive”.
For `O=C(CN1C(=O)c2ccccc2C1=O)Nc1nnc(CN2C(=O)c3ccccc3C2=O)s1`, the inhibition [5] was “inactive”, the inhibition [6] was “inactive” and the inhibition [3] was “inactive”.
For `Cc1cc(C)cc(-c2nnc(N)s2)c1`, the solubility [1] was 400 µM (≈ 82.1 µg/mL), the logD [2] was 2.95 and the inhibition [3] was “inactive”.
For `O=c1[nH]c2c(Cl)cccc2s1`, the inhibition [4] was “inactive”.
For `Nc1nncs1`, the inhibition [13] was “inactive”.
For `Cc1cc(=O)n(C)c2ccccc12`, the inhibition [4] was “inactive”.
In the case of `NCCc1ccc(N)cc1`, the inhibition [4] was “inactive”.
For `CC(=O)c1cccc(O)c1`, the inhibition [4] was “inactive”.
In the case of `O=Cc1ccc(O)cc1F`, the inhibition [4] was “inactive”.
For `Nc1nnc([C@@H](O)c2ccccc2)s1`, the solubility [1] was 3700 µM (≈ 767 µg/mL), the logD [2] was 1 and the inhibition [3] was “inactive”.
